# pIC50: −log10 of the molar value.
# Columns and labels:
# [1] = biological target: T1, Thromboxane A2 receptor (Homo sapiens, UniProt P21731); assay: In vitro thromboxane-A2 receptor binding affinity to displace by 50% [3H]-SQ 29548 binding from washed human platelets
# T1 sequence (P21731 whole entry): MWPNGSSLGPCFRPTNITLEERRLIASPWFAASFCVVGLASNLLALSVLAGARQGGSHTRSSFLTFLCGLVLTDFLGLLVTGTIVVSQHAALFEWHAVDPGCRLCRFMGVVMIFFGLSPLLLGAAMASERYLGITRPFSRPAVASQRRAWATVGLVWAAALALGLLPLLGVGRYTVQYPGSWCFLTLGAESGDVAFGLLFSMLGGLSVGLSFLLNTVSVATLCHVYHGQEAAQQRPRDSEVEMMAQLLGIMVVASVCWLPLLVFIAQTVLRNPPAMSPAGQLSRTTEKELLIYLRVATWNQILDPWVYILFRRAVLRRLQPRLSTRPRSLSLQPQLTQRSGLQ
# [2] = biological target: T2, Thromboxane-A synthase (Rattus norvegicus) (UniProt P49430); assay: Tested for the in vitro inhibition of thromboxane-A2 synthase in rat whole blood during clotting at 37 degrees Celsius at >1 uM; type: tissue-based
# T2 sequence (whole entry): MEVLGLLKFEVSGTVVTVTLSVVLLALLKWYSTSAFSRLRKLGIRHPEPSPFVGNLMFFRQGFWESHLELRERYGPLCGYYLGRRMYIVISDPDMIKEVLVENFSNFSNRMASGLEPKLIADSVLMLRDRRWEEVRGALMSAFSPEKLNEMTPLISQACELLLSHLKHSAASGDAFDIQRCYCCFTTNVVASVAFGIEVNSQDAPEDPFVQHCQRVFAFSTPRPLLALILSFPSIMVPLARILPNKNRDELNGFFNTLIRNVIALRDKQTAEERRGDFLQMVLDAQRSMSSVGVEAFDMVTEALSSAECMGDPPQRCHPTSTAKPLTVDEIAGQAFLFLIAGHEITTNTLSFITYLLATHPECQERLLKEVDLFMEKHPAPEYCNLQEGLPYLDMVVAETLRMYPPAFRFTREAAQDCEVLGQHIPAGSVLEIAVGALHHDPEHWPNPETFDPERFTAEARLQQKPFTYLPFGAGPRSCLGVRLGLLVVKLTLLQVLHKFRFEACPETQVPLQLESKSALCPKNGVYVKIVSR
# In short: (§1)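 Rat whole blood allowed to clot 1 h at 37 °C with test agent, then spun for serum, stored -20 °C. Serum TxB2 measured by RIA with [3H]TxB2 and rabbit antiserum, incubated 16–24 h at 4 °C, charcoal separation, scintillation counting.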
# [3] = biological target: T3, Thromboxane-A synthase (Rattus norvegicus, UniProt P49430); assay: In vitro inhibition of thromboxane-A2 synthase in rat whole blood during clotting at 37 degrees Centigrade; type: tissue-based; in short: as §1
# T3 sequence (P49430 whole entry): T2 sequence (whole entry)
# [4] = species: Homo sapiens; assay: Tested in vitro for the umolar concentration required to inhibit U-46,619-induced platelet aggregation in human platelet rich plasma (PRP); type: functional
# In short: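 Citrated human blood (3.8%, 9:1), PRP by centrifugation. PRP preincubated 5 min at 37 °C with vehicle or compound, then challenged with a submaximal U46619 concentration chosen from a concentration–response curve. Aggregation followed by photoelectric aggregometry.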
# [5] = biological target: T2, Thromboxane-A synthase (Rattus norvegicus); assay: Tested for in vitro inhibition of TxA synthase in rat whole blood at 1 uM; type: tissue-based
SMILES,pIC50 [1],inhibition [2] [%],pIC50 [3],pIC50 [4],inhibition [5] [%]
CC(/C(=N/OCCCCC(=O)O)c1ccccc1)n1ccnc1 (centres undefined),4.14,37,< 6.00,–,–
O=C(O)CCCCO/N=C(\c1ccc(Br)cc1)C(Cc1ccccc1)n1ccnc1 (centres undefined),5.62,15,< 6.00,–,–
O=C(O)CCCCO/N=C(/c1cccnc1)c1cccc(C(F)(F)F)c1 [RIDOGREL],5.68,–,7.52,5.48,–
O=C(O)CCCCO/N=C(/Cn1ccnc1)C1CCCCC1,4.56,–,6.19,–,–
C/C(=N\OCCCCC(=O)O)C(Cc1ccccc1)n1ccnc1 (centres undefined),4.63,–,6.70,–,–
CS(=O)(=O)c1ccc(CC(/C(=N/OCCCCC(=O)O)C2CCCCC2)n2ccnc2)cc1 (centres undefined),6.64,32,< 6.00,–,–
O=C(O)CCCCO/N=C(\C1CCCCC1)C(Cc1ccccc1F)n1ccnc1 (centres undefined),6.52,–,6.46,–,–
O=C(O)/C=C/CCCO/N=C(\c1ccccc1)C(Cc1ccccc1)n1ccnc1 (centres undefined),5.98,47,< 6.00,–,–
O=C(O)CCCCCO/N=C(/c1ccccc1)C(Cc1ccccc1)n1ccnc1 (centres undefined),6.01,26,< 6.00,–,–
O=C(O)CCCCCO/N=C(\Cn1ccnc1)C1CCCCC1,4.62,–,< 6.00,–,19
O=C(O)CCCCO/N=C(\c1ccccc1)C(Cc1ccc(Cl)cc1)n1ccnc1 (centres undefined),7.40,–,6.05,–,–
O=C(O)Cc1ccc(CCNS(=O)(=O)c2ccc(Cl)cc2)cc1 [DALTROBAN],–,–,< 4.00,–,–
O=C(O)/C=C/CCO/N=C(\c1ccccc1)C(Cc1ccccc1)n1ccnc1 (centres undefined),6.92,26,< 6.00,–,–
O=C(O)CCCCO/N=C(\Cn1ccnc1)c1cccnc1,< 4.00,–,< 6.00,–,24
O=C(O)CCCCCO/N=C(\c1ccccc1)C(Cc1ccccc1)n1ccnc1 (centres undefined),6.80,–,5.96,–,–
O=C(O)CCCCO/N=C(\C1CCCCC1)C(Cc1cccc(F)c1)n1ccnc1 (centres undefined),7.52,–,6.57,–,–
CC(C)(CCCO/N=C(\c1ccccc1)C(Cc1ccccc1)n1ccnc1)C(=O)O (centres undefined),5.38,–,6.12,–,–
CCCCCC/C(Cn1ccnc1)=N/OCCCCC(=O)O,4.91,–,7.40,–,–
O=C(O)CCCCO/N=C(\C1CCCCC1)C(Cc1ccco1)n1ccnc1 (centres undefined),6.55,–,7.00,–,–
O=C(O)CCCCO/N=C(\C1CCCCC1)C(Cc1ccc(C(F)(F)F)cc1)n1ccnc1 (centres undefined),7.30,–,6.05,–,–
CS(=O)(=O)c1ccc(/C(=N\OCCCCC(=O)O)C(Cc2ccccc2)n2ccnc2)cc1 (centres undefined),4.68,12,< 6.00,–,–
O=C(O)CCCCCO/N=C(\Cn1ccnc1)c1ccccc1,4.13,–,< 6.00,–,2
CSc1ccc(/C(=N\OCCCCC(=O)O)C(Cc2ccccc2)n2ccnc2)cc1 (centres undefined),5.12,49,< 6.00,–,–
O=C(O)CCCCO/N=C(/C1CCCCC1)C(Cc1cccc(F)c1)n1ccnc1 (centres undefined),6.85,–,6.60,–,–
O=C(O)CCCO/N=C(/Cn1ccnc1)C1CCCCC1,4.31,–,< 6.00,–,44
CCOC(=O)CCCCO/N=C(\C1CCCCC1)C(Cc1ccccc1)n1ccnc1 (centres undefined),5.89,–,6.37,–,–

SMILES,pIC50 [1],inhibition [2] [%],pIC50 [3],pIC50 [4],inhibition [5] [%]
O=C(O)CCCCO/N=C(/c1ccccc1)C(Cc1ccccc1)n1ccnc1 (centres undefined),5.94,–,7.70,5.68,–
CC(C)(CCO/N=C(\c1ccccc1)C(Cc1ccccc1)n1ccnc1)CC(=O)O (centres undefined),6.64,–,6.28,–,–
O=C(O)/C=C/c1ccc(Cn2ccnc2)cc1 [OZAGREL],< 4.00,–,–,–,–
O=C(O)COCCO/N=C(\c1ccccc1)C(Cc1ccccc1)n1ccnc1 (centres undefined),6.06,28,< 6.00,–,–
O=C(O)CCCCO/N=C(/Cn1ccnc1)c1ccccc1,4.34,–,6.57,–,–
O=C(O)CCCCO/N=C(/c1ccccc1)C(Cc1ccc(Cl)cc1)n1ccnc1 (centres undefined),6.77,–,6.60,–,–
Cc1ccc(CC(/C(=N/OCCCCC(=O)O)C2CCCCC2)n2ccnc2)cc1 (centres undefined),7.15,–,6.85,–,–
O=C(O)CCCCO/N=C(\C1CCCCC1)C(Cc1ccccc1)n1ccnc1 (centres undefined),7.10,–,7.22,6.36,–
O=C(O)CCCO/N=C(\Cn1ccnc1)c1ccccc1,< 4.00,–,< 6.00,–,17
O=C(CCCCO/N=C(\C1CCCCC1)C(Cc1ccccc1)n1ccnc1)NO (centres undefined),6.28,–,6.15,–,–
COc1ccc(CC(/C(=N/OCCCCC(=O)O)C2CCCCC2)n2ccnc2)cc1 (centres undefined),7.15,–,6.49,–,–
O=C(O)CCCCO/N=C(\c1ccccc1)C(Cc1ccc(F)cc1)n1ccnc1 (centres undefined),7.40,–,6.41,6.68,–
O=C(O)CCCCO/N=C(\Cn1ccnc1)C1CCCCC1,4.27,–,7.40,5.61,–
O=C(O)CCCCO/N=C(\C1CCCCC1)C(CC1CCCCC1)n1ccnc1 (centres undefined),5.72,43,< 6.00,–,–
CCCCCC/C(Cn1ccnc1)=N\OCCCCC(=O)O,4.71,–,6.44,–,–
O=C(O)CCCCO/N=C(/C1CCCCC1)C(Cc1ccccc1)n1ccnc1 (centres undefined),6.01,–,7.00,–,–
CC(/C(=N\OCCCCC(=O)O)c1ccccc1)n1ccnc1 (centres undefined),3.53,–,6.80,–,–
O=C(O)CCCCO/N=C(\C1CCCCC1)C(Cc1ccc(F)cc1)n1ccnc1 (centres undefined),7.70,–,6.43,6.52,–
O=C(O)CCCCO/N=C(\C1CCCCC1)C(Cc1ccccn1)n1ccnc1 (centres undefined),5.48,–,6.52,–,–
O=C(O)CCCCO/N=C(\C1CCCCC1)C(Cc1cnccn1)n1ccnc1 (centres undefined),6.72,–,7.15,–,–
O=C(O)CCCO/N=C(\Cn1ccnc1)C1CCCCC1,< 4.00,–,< 6.00,–,8
O=C(O)CCCCO/N=C(\c1ccccc1)C(Cc1ccccc1)n1ccnc1 (centres undefined),6.77,–,7.30,6.43,–
CCCCCC/C(=N\OCCCCC(=O)O)C(Cc1ccccc1)n1ccnc1 (centres undefined),5.52,–,7.30,–,–
O=C(O)CCCCO/N=C(\Cn1ccnc1)c1ccccc1,4.83,–,6.77,–,–
O=C(O)CCCCO/N=C(/c1ccccc1)C(Cc1ccc(F)cc1)n1ccnc1 (centres undefined),6.28,–,7.22,6.55,–

# — ChEMBL document CHEMBL1127376, “Agents combining thromboxane receptor antagonism with thromboxane synthase inhibition: [[[2-(1H-imidazol-1-yl)ethylidene]amino]oxy]alkanoic acids” (J Med Chem, 1994)
